{"source": "ChEMBL document CHEMBL1123648", "about": "“Synthesis, chemical reactivity, and antileukemic activity of 5-substituted 6,7-bis(hydroxymethyl)pyrrolo[1,2-c]thiazole biscarbamates and the corresponding sulfoxides and sulfones” (1987)", "key": {"[1]": {"assay": "Percent increase in life span of test animals compared to untreated tumor-bearing control group C animals at a dose of 50 mg/kg", "format": "functional", "details": "Mus musculus"}, "[2]": {"assay": "Antileukemic activity against Murine P388 lymphocytic leukemia, body weight difference of the test animals compared to control group A animals at a dose of 50 mg/kg", "format": "functional, Mus musculus", "set-up": "unit not given here", "outline": "(§1)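 CD2F1 mice implanted intraperitoneally with ascitic fluid carrying ca. 1×10^6 P388 cells, under the NCI protocol. Dosing was intraperitoneal, starting 24 h after inoculation, then every 24 h for five doses in total. The body weight difference of treated mice is taken against untreated controls. Toxicity day survivors are the mice alive at day five out of those tested.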"}, "[3]": {"assay": "Percent increase in life span of test animals compared to untreated tumor-bearing control group B animals at a dose of 6.25 mg/kg", "format": "functional", "details": "Mus musculus"}, "[4]": {"assay": "Log cell population relative to cell population at the beginning of treatment compared to control group A at a dose of 100 mg/kg", "format": "functional, Mus musculus"}, "[5]": {"assay": "Toxicity day survivors expressed as number of animals that survived to day five/ number of test animals under control group B at a dose of 100 mg/kg; 6 survived out of 6", "format": "functional, Mus musculus"}, "[6]": {"assay": "Percent increase in life span of test animals compared to untreated tumor-bearing control group A animals at a dose of 25 mg/kg", "format": "functional", "details": "Mus musculus"}, "[7]": {"assay": "Percent increase in life span of test animals compared to untreated tumor-bearing control group B animals at a dose of 12.5 mg/kg", "format": "functional", "details": "Mus musculus"}, "[8]": {"assay": "Percent increase in life span of test animals compared to untreated tumor-bearing control group B animals at a dose of 100 mg/kg", "format": "functional", "details": "Mus musculus"}, "P388 [9]": {"test_system": "P388", "assay": "Log cell population relative to cell population at the beginning of treatment compared to control group B at a dose of 6.25 mg/kg", "format": "functional, Mus musculus"}, "P388 [10]": {"test_system": "P388", "assay": "Log cell population relative to cell population at the beginning of treatment compared to control group B at a dose of 50 mg/kg", "format": "functional, Mus musculus"}, "[11]": {"assay": "Toxicity day survivors expressed as number of animals that survived to day five/ number of test animals under control group B at a dose of 50 mg/kg; 6 survived out of 6", "format": "functional, Mus musculus"}, "[12]": {"assay": "Antileukemic activity against Murine P388 lymphocytic leukemia, body weight difference of the test animals compared to control group A animals at a dose of 100 mg/kg", "format": "functional, Mus musculus", "set-up": "unit not given here", "outline": "as §1"}, "[13]": {"assay": "Antileukemic activity against Murine P388 lymphocytic leukemia, body weight difference of the test animals compared to control group C animals at a dose of 50 mg/kg", "format": "functional, Mus musculus", "set-up": "unit not given here", "outline": "as §1"}, "[14]": {"assay": "Antileukemic activity against Murine P388 lymphocytic leukemia, body weight difference of the test animals compared to control group B animals at a dose of 25 mg/kg", "format": "functional, Mus musculus", "set-up": "unit not given here", "outline": "as §1"}, "P388 [15]": {"test_system": "P388", "assay": "Log cell population relative to cell population at the beginning of treatment compared to control group B at a dose of 12.5 mg/kg", "format": "functional, Mus musculus"}, "P388 [16]": {"test_system": "P388", "assay": "Log cell population relative to cell population at the beginning of treatment compared to control group C at a dose of 50 mg/kg", "format": "functional, Mus musculus"}, "[17]": {"assay": "Toxicity day survivors expressed as number of animals that survived to day five/ number of test animals under control group A at a dose of 100 mg/kg; 6 survived out of 6", "format": "functional, Mus musculus"}, "[18]": {"assay": "Toxicity day survivors expressed as number of animals that survived to day five/ number of test animals under control group C at a dose of 6.25 mg/kg; 6 survived out of 6", "format": "functional, Mus musculus"}, "[19]": {"assay": "Toxicity day survivors expressed as number of animals that survived to day five/ number of test animals under control group C at a dose of 25 mg/kg; 6 survived out of 6", "format": "functional, Mus musculus"}, "[20]": {"assay": "Antileukemic activity against Murine P388 lymphocytic leukemia and toxicity day survivors expressed as number of animals that survived to day five/ number of test animals under control group C at a dose of 50 mg/kg; 6 survived out of 6", "format": "functional, Mus musculus"}, "[21]": {"assay": "Percent increase in life span of test animals compared to untreated tumor-bearing control group C animals at a dose of 100 mg/kg", "format": "functional", "details": "Mus musculus"}, "[22]": {"assay": "Percent increase in life span of test animals compared to untreated tumor-bearing control group A animals at a dose of 6.25 mg/kg", "format": "functional", "details": "Mus musculus"}, "[23]": {"assay": "Antileukemic activity against Murine P388 lymphocytic leukemia, body weight difference of the test animals compared to control group C animals at a dose of 25 mg/kg", "format": "functional, Mus musculus", "outline": "as §1"}, "[24]": {"assay": "Antileukemic activity against Murine P388 lymphocytic leukemia, body weight difference of the test animals compared to control group A animals at a dose of 6.25 mg/kg", "format": "functional, Mus musculus", "outline": "as §1"}, "[25]": {"assay": "Percent increase in life span of test animals compared to untreated tumor-bearing control group A animals at a dose of 100 mg/kg", "format": "functional", "details": "Mus musculus"}, "[26]": {"assay": "Toxicity day survivors expressed as number of animals that survived to day five/ number of test animals under control group A at a dose of 6.25 mg/kg; 6 survived out of 6", "format": "functional, Mus musculus"}, "[27]": {"assay": "Antileukemic activity against Murine P388 lymphocytic leukemia and toxicity day survivors expressed as number of animals that survived to day five/ number of test animals under control group B at a dose of 25 mg/kg; 6 survived out of 6", "format": "functional, Mus musculus"}, "[28]": {"assay": "Percent increase in life span of test animals compared to untreated tumor-bearing control group B animals at a dose of 25 mg/kg", "format": "functional", "details": "Mus musculus"}, "[29]": {"assay": "Percent increase in life span of test animals compared to untreated tumor-bearing control group C animals at a dose of 6.25 mg/kg", "format": "functional", "details": "Mus musculus"}, "P388 [30]": {"test_system": "P388", "assay": "Log cell population relative to cell population at the beginning of treatment compared to control group C at a dose of 12.5 mg/kg", "format": "functional, Mus musculus"}, "[31]": {"assay": "Antileukemic activity against Murine P388 lymphocytic leukemia, body weight difference of the test animals compared to control group B animals at a dose of 50 mg/kg", "format": "functional, Mus musculus", "set-up": "unit not given here", "outline": "as §1"}, "[32]": {"assay": "Antileukemic activity against Murine P388 lymphocytic leukemia, body weight difference of the test animals compared to control group A animals at a dose of 25 mg/kg", "format": "functional, Mus musculus", "set-up": "unit not given here", "outline": "as §1"}, "P388 [33]": {"test_system": "P388", "assay": "Log cell population relative to cell population at the beginning of treatment compared to control group A at a dose of 25 mg/kg", "format": "functional, Mus musculus"}, "[34]": {"assay": "Toxicity day survivors expressed as number of animals that survived to day five/ number of test animals under control group B at a dose of 12.5 mg/kg; 6 survived out of 6", "format": "functional, Mus musculus"}, "P388 [35]": {"test_system": "P388", "assay": "Log cell population relative to cell population at the beginning of treatment compared to control group B at a dose of 25 mg/kg", "format": "functional, Mus musculus"}, "P388 [36]": {"test_system": "P388", "assay": "Log cell population relative to cell population at the beginning of treatment compared to control group C at a dose of 6.25 mg/kg", "format": "functional, Mus musculus"}, "[37]": {"assay": "Percent increase in life span of test animals compared to untreated tumor-bearing control group A animals at a dose of 50 mg/kg", "format": "functional", "details": "Mus musculus"}, "[38]": {"assay": "Antileukemic activity against Murine P388 lymphocytic leukemia, body weight difference of the test animals compared to control group B animals at a dose of 6.25 mg/kg", "format": "functional, Mus musculus", "outline": "as §1"}, "P388 [39]": {"test_system": "P388", "assay": "Log cell population relative to cell population at the beginning of treatment compared to control group A at a dose of 12.5 mg/kg", "format": "functional, Mus musculus"}, "[40]": {"assay": "Toxicity day survivors expressed as number of animals that survived to day five/ number of test animals under control group A at a dose of 25 mg/kg; 6 survived out of 6", "format": "functional, Mus musculus"}}}
{"smiles": "CC(C)NC(=O)OCc1c(COC(=O)NC(C)C)c(-c2ccc(Cl)c(Cl)c2)n2c1CCC2", "values": [{"measurement": "ILS at 50 mg/kg", "setting": "[1]", "value": 96, "unit": "%"}, {"measurement": "BWD", "setting": "[2]", "value": -2.6}, {"measurement": "ILS at 6.25 mg/kg", "setting": "[3]", "value": 41, "unit": "%"}, {"measurement": "KE", "setting": "[4]", "value": 0.8}, {"measurement": "TDS", "setting": "[5]", "value": 6}, {"measurement": "ILS at 25 mg/kg", "setting": "[6]", "value": 75, "unit": "%"}, {"measurement": "ILS at 12.5 mg/kg", "setting": "[7]", "value": 45, "unit": "%"}, {"measurement": "ILS at 100 mg/kg", "setting": "[8]", "value": -14, "unit": "%"}, {"measurement": "KE", "setting": "P388 [9]", "value": 0.69}, {"measurement": "KE", "setting": "P388 [10]", "value": 5.71}, {"measurement": "TDS", "setting": "[11]", "value": 6}, {"measurement": "BWD", "setting": "[12]", "value": -4.2}, {"measurement": "BWD", "setting": "[13]", "value": -1.8}, {"measurement": "BWD", "setting": "[14]", "value": -2.2}, {"measurement": "KE", "setting": "P388 [15]", "value": 1.08}, {"measurement": "KE", "setting": "P388 [16]", "value": 5.27}, {"measurement": "TDS", "setting": "[17]", "value": 6}, {"measurement": "TDS", "setting": "[18]", "value": 6}, {"measurement": "TDS", "setting": "[19]", "value": 6}, {"measurement": "TDS", "setting": "[20]", "value": 6}, {"measurement": "ILS at 100 mg/kg", "setting": "[21]", "value": 123, "unit": "%"}, {"measurement": "ILS at 6.25 mg/kg", "setting": "[22]", "value": 51, "unit": "%"}, {"measurement": "BWD", "setting": "[23]", "value": -1.4}, {"measurement": "BWD", "setting": "[24]", "value": 0}, {"measurement": "ILS at 100 mg/kg", "setting": "[25]", "value": 48, "unit": "%"}, {"measurement": "TDS", "setting": "[26]", "value": 6}, {"measurement": "TDS", "setting": "[27]", "value": 6}, {"measurement": "ILS at 25 mg/kg", "setting": "[28]", "value": 66, "unit": "%"}, {"measurement": "ILS at 6.25 mg/kg", "setting": "[29]", "value": 26, "unit": "%"}, {"measurement": "KE", "setting": "P388 [30]", "value": -0.07}, {"measurement": "BWD", "setting": "[31]", "value": -3.1}, {"measurement": "BWD", "setting": "[32]", "value": -1.7}, {"measurement": "KE", "setting": "P388 [33]", "value": 2.81}, {"measurement": "TDS", "setting": "[34]", "value": 6}, {"measurement": "KE", "setting": "P388 [35]", "value": 3.01}, {"measurement": "KE", "setting": "P388 [36]", "value": -0.55}, {"measurement": "ILS at 50 mg/kg", "setting": "[37]", "value": 97, "unit": "%"}, {"measurement": "BWD", "setting": "[38]", "value": -0.5}, {"measurement": "KE", "setting": "P388 [39]", "value": 1.4}, {"measurement": "TDS", "setting": "[40]", "value": 6}]}
